DAGLB inh = diacylglycerol lipase beta (human) inhibition. HEK293T DAGLB membrane lysate, EnzChek fluorogenic substrate. 340,000 compounds, 0.059% hits. inhibition, % at 5.17 µM. AID 504411. Q8NCG7; in the data active = inhibition above about 34%;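 also: 0% = enzyme with vehicle and 100% = wells lacking enzyme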
Target sequence (Q8NCG7 whole entry, looked up): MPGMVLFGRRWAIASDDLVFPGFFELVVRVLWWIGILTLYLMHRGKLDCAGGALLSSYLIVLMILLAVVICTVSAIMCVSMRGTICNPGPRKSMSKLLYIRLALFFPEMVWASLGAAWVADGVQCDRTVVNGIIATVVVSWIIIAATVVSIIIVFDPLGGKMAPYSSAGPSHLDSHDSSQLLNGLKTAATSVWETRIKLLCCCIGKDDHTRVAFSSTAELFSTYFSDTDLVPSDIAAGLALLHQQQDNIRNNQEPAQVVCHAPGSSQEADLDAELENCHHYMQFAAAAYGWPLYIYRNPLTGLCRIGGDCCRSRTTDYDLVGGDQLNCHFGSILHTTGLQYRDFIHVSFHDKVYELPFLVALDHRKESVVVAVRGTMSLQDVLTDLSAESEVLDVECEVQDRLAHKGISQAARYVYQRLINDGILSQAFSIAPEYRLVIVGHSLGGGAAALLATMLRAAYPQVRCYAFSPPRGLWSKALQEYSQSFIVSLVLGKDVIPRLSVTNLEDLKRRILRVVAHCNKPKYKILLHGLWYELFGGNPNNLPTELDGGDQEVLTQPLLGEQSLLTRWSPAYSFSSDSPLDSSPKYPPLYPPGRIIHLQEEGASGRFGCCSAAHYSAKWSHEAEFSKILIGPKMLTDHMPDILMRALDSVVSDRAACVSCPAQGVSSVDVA
Tn6 DDE FP = disrupts Tn6 cyclic peptide binding to fibrin D-Dimer-E complex. Fibrin DD(E) TRITC-Tn6 fluorescence polarization displacement. inhibition, % at 8.3 µM. 370,000 compounds, 0.21% hits. AID 720509;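 active = inhibition above a per-campaign cutoff: mean of compounds within control limits plus 3 SD, cut at about 15% in these data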;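 also: 0% = median of all compound wells on the plate and 100% = blocking peptide control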
PolyA inhibitor = yeast polyadenylation inhibition; AID 1875; S. cerevisiae SKY197-pL101 polyadenylation reporter, beta-gal luminescence; efflux-impaired pdr1/pdr3 knockout yeast; score 100 = 6 SD above DMSO; 300,000 compounds, 0.02% hits; activity score, % at 12 µM;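 active = lowest replicate activity score at least 50, where 100 means six control SD above control mean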;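 also: yeast exposed to compound for 9 h at 30 °C; higher score means more reporter readthrough which indicates perturbed polyadenylation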
Tn7 DDE FP = disrupts Tn7 cyclic peptide binding to fibrin D-Dimer-E complex. 370,000 compounds, 0.13% hits. FP displacement of FITC-Tn7 peptide from fibrin DD(E); 0% = median of compound wells per plate. inhibition, % at 8.3 µM. AID 720508. P02675;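 active = inhibition above the mean of compounds falling within the control limits plus 3 SD of them, cut at about 14% in these data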;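 also: 0% = plate median of compound wells and 100% = 10 µM Aha-Tn7 peptide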
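Assay system: human fibrin DD(E). Input: DD(E) 2 µM final. Medium: Tris buffer with calcium and detergent, pH 7.8. Compound dosing: single point at 8.3 µM. Timing: 10 min plus 3 h, room temperature. Technique: fluorescence polarization of the labelled Tn7 tracer. Read-out: percent inhibition. Replicates: singlicate testing.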
SKN-1 inh = blocks SKN-1 activity in C. elegans; C. elegans VP596 Pgst-4::GFP/RFP ratio, acrylamide-induced, 24 h; inhibition, % at 21.8 µM; 360,000 compounds, 0.49% hits;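 active = interference check ratio from 0.5 to 1.5 plus GFP to RFP signal ratio inhibition reaching or exceeding a fixed threshold, cut at about 30% in these data, passing the limit was not always enough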
MT1-MMP act inh = inhibitors of human MT1-MMP activation; HT1080 RFP-PRO-GFP cells, GFP/RFP ratio fluorescence, overnight; percent of plate control window, DMSO zero; GFP/RFP ratio change, % at 20 µM; 360,000 compounds, 0.061% hits;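 active = GFP/RFP ratio change of at least 30% with cell ATP level not reduced by more than half and red fluorescence within 50% of control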
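Assay system: HT1080 cells carrying an RFP-PRO-GFP reporter | Dosing: Single dose of 20 µM compound, 1% DMSO final | Incubation: Cells overnight before dosing, compound overnight, 37 °C, 5% CO2 | Evaluation: GFP/RFP fluorescence ratio | Control set: DMSO and RFP-L50D-GFP cell wells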
DAGLB inh conf = DAGLB (human) inhibition, confirmation screen; shares compounds with DAGLB inh; HEK293T DAGLB membrane lysate, EnzChek fluorogenic substrate; inhibition, % at 5.17 µM; 190 compounds, 73% hits; AID 504445;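 active = mean inhibition over triplicate wells above a set limit taken from the primary lipase screen, cut at about 34% in these data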;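 also: 0% = DAGLB with DMSO and 100% = wells lacking DAGLB enzyme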
The depositor's hits bear a star; ? = inconclusive; · = no result shown. Hits are enriched below; roughly 0.9% of the tested compounds scored in any of these assays.

SMILES	DAGLB inh	Tn6 DDE FP	PolyA inhibitor	Tn7 DDE FP	SKN-1 inh	MT1-MMP act inh	others
O=C(Nc1cc(Cl)ccc1N1CCOCC1)c1ccc(Br)o1	-1.2	1.4	-6.5	-2.3	-5.4	-3.9
Cc1nn(-c2ccc(F)cc2)c2sc(C(=O)N3CCCCCC3)cc12	-4.5	3.0	?	-1.9	47.6*	-4.7
CS(=O)(=O)N[C@@H]1C[C@@H]2O[C@@H](CO)CC[C@@H]2O[C@@H]1CCc1ccc(/C=C/c2ccccc2)cc1	·	-2.2	·	-1.2	·	·
COc1ccc(CC(=O)Nc2cc(S(=O)(=O)N3CCOCC3)ccc2N2CCOCC2)cc1	0.5	0.6	11.7	4.7	36.0*	-6.9
CC(NCc1ccco1)C(=O)N1CCN(Cc2ccccc2F)CC1 (centres undefined)	·	-0.8	·	6.1	·	·
CCCCN(C)c1nc(C)nc2c1nnn2Cc1ccccc1	·	2.4	·	-2.4	·	·
COC(=O)[C@]12C[C@H](CC(=O)NCCCN3CCCC3=O)C(=O)N(Cc3cccc4ccccc34)C1=C[C@H](COCc1ccccc1)O[C@@H]2C	·	2.4	·	4.2	·	·
COC(=O)C1CCCN(C(=O)C2CCN(S(=O)(=O)c3ccc([N+](=O)[O-])cc3)CC2)C1 (centres undefined)	·	7.2	·	0.7	·	·
O=C1c2cccc(NCCNCCO)c2C(=O)c2cccc(NCCNCCO)c21	-0.3	47.9*	·	8.8	83.6	42.0
CC(=O)NC(Cc1ccc(F)cc1)C(=O)N1CCN(C(=O)NCc2ccccc2)CC1 (centres undefined)	-2.7	1.3	27.1	-3.3	49.3*	9.7
CC(C)CN1C(=O)[C@]2(CC(=O)N(C)C2c2ccccc2)c2cc(-n3cc(CN(C)C)nn3)ccc21 (some centres undefined)	·	6.6	·	-7.8	·	·
O=S1(=O)C=CCN1Cc1cn(Cc2ccc(Cl)cc2)nn1	·	-2.9	·	-2.5	·	·
Cc1ccc(C2C(/C=C3/SC(=S)NC3=O)=C(c3cccs3)Oc3ccccc32)cc1 (centres undefined)	39.5*	-3.8	-12.2	0.7	14.3	-20.1	DAGLB inh conf=44.3*
Cc1nc(NC(=O)c2cccs2)ccc1Br	-3.7	-0.7	-14.5	2.6	36.2*	0.1
CCOC(=O)C1=NN(c2ccccc2)C(=O)/C1=C\c1ccc(N(C)C)cc1	7.5	3.2	1.7	-0.8	22.4	3.5
Brc1ccc(C=Nc2ccc(Nc3ccccc3)cc2)s1	10.4	·	-19.7	·	-1.3	48.9*
O=C(NC(C(=O)N/N=C/c1c2ccccc2cc2ccccc12)c1n[nH]c(=O)c2ccccc12)c1ccccc1 (centres undefined)	39.9*	-1.0	1.0	7.6	-5.4	-12.5	DAGLB inh conf=37.5*
CN1C2=N[C@@H](c3cccc(C(F)(F)F)c3)CC(=O)N2/C(=C\c2ccccc2)[C@H]1c1ccccc1	·	-16.1	·	-4.0	·	·
CSc1nc(-c2ccco2)nn1C(=O)c1ccccc1	-0.5	-2.9	13.2	1.3	20.7	0.4
COc1ccc(-c2noc(C3CCCN(C(=O)Nc4cccc(C)c4)C3)n2)cc1 (centres undefined)	·	1.2	·	9.4	·	·
Brc1ccc(-c2noc(COc3ccc4c(c3)CCC4)n2)o1	-31.7	-3.4	13.8	0.3	3.3	5.7
COc1ccc(Oc2c(Br)cnn(Cc3cccc4ccccc34)c2=O)cc1	·	2.7	·	-2.1	·	·
O=C(CN1CCN(c2nc(-c3ccccc3)cs2)CC1)Nc1ccc(Cl)c(Cl)c1	·	0.6	·	6.7	·	·
Cc1ccc(Nc2nnc(SCc3nc4ccccc4c(=O)[nH]3)s2)cc1	59.7*	-9.0	1.2	3.0	1.3	-1.8	DAGLB inh conf=50.4*
COc1ccc(CSc2nnc(SCC(=O)Nc3ccc4c(c3)OCO4)s2)cc1	·	-2.3	·	-1.2	·	·
O=C(OCc1cn([C@@H]2CN(C(=O)C3CCCCC3)[C@@H](c3ccccc3)C[C@H]2O)nn1)c1ccccc1	-1.5	0.5	·	6.2	-14.2	-0.7
Oc1ccc(N=Nc2nc(-c3ccccc3)c(-c3ccccc3)[nH]2)cc1	37.6*	0.0	-47.1	-1.1	11.4	8.5	DAGLB inh conf=30.9
